Assay results from ChEMBL document CHEMBL3526089, “Selective mechanism-based inactivation of CYP3A4 by CYP3cide (PF-04981517) and its utility as an in vitro tool for delineating the relative roles of CYP3A4 versus CYP3A5 in the metabolism of drugs” (Drug Metab Dispos, 2012).

Legend:
Assay type in all cases: ADME; call rule not given here
CYP2C19 = CYP2C19 (Homo sapiens, UniProt P33261); assay: Time dependent inhibition of human CYP2C19 S-mephenytoin 4'-hydroxylase activity assessed as decrease in enzyme activity at 100 uM preincubated for 30 mins by IC25-shift assay; details: probe S-mephenytoin (4'-hydroxylation)
Chain of CYP2C19 (P33261 whole entry): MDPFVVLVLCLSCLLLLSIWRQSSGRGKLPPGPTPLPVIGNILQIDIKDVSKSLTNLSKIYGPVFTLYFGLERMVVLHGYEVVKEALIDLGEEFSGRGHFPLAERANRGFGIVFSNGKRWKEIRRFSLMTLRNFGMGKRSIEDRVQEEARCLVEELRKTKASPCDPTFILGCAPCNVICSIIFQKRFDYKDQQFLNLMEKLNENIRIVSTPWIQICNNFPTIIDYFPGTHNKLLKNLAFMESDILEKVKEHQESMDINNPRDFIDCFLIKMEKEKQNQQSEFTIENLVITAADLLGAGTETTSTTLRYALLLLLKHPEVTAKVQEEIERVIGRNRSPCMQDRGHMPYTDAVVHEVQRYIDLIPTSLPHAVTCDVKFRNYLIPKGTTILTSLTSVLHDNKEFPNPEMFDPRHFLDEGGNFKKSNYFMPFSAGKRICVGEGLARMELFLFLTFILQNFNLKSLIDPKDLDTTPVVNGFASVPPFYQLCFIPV
Outline: (§1)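 IC25-shift assay. Pooled HLMs or recombinant CYP3A4/3A5/3A7 were preincubated 30 min at 37°C with CYP3cide, with or without NADPH (1.3 mM) (N=2). Mixture diluted 10-fold into probe substrate (~KM) at 37°C. Metabolites analysed by LC/MS/MS. Readout: % decrease in activity vs control.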

CYP2D6 = CYP2D6 (Homo sapiens, UniProt P10635); assay: Time dependent inhibition of human CYP2D6 dextromethorphan O-demethylase activity assessed as decrease in enzyme activity at 100 uM preincubated for 30 mins by IC25-shift assay; details: probe dextromethorphan (O-demethylation); outline: as §1
Chain of CYP2D6 (P10635 whole entry): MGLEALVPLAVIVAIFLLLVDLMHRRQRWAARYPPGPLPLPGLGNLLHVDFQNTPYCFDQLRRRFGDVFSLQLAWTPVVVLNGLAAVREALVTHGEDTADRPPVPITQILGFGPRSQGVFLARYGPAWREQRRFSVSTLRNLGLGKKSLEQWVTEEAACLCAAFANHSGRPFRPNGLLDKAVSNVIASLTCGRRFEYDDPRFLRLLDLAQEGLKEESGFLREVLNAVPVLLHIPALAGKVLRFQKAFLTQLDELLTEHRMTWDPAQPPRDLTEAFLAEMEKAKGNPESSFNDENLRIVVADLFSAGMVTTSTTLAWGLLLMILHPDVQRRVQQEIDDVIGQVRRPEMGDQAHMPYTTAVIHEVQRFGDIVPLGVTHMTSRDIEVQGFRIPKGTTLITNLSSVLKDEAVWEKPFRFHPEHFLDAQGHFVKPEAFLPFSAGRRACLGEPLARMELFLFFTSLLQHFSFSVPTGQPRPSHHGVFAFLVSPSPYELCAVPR

CYP3A5 [1] = target: T1, CYP3A5 (Homo sapiens, UniProt P20815); assay: Time dependent inhibition of midazolam 1'-hydroxylase activity of human recombinant CYP3A5 harboring human P450 oxidoreductase and b5 assessed as decrease in enzyme activity at 2 uM preincubated for 30 mins by IC25-shift assay; details: recombinant CYP3A5 with human P450 oxidoreductase and b5, probe midazolam (1'-hydroxylation); outline: as §1
T1 sequence (P20815 whole entry): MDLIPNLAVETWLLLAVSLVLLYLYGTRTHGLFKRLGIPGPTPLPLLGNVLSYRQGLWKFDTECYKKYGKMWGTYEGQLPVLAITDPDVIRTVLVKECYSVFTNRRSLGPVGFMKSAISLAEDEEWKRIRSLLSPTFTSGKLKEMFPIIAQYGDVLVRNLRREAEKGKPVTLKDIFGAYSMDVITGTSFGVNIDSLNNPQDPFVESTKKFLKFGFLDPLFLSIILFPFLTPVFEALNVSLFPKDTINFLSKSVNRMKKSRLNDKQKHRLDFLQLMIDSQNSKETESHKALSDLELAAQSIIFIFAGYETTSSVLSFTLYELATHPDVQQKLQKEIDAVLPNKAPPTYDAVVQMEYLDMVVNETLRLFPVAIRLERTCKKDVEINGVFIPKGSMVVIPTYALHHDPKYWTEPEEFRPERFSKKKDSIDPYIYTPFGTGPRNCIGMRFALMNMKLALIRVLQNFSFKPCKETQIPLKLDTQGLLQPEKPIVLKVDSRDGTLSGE

CYP3A5 [2] = target: T1, CYP3A5; assay: Time dependent inhibition of testosterone 6beta-hydroxylase activity of human recombinant CYP3A5 in presence of human P450 oxidoreductase and b5 assessed as decrease in enzyme activity at 2 uM preincubated for 30 mins by IC25-shift assay; details: recombinant CYP3A5 with human P450 oxidoreductase and b5, probe testosterone (6beta-hydroxylation); outline: as §1
Cytochrome P450 3A4 [3] = target: T2, Cytochrome P450 3A4 (Homo sapiens, UniProt P08684); assay: Inhibition of midazolam 1'-hydroxylase activity of human recombinant CYP3A4 harboring human P450 oxidoreductase and b5 assessed as decrease in enzyme activity preincubated for 30 mins by LC-MS/MS analysis
T2 sequence (P08684 whole entry): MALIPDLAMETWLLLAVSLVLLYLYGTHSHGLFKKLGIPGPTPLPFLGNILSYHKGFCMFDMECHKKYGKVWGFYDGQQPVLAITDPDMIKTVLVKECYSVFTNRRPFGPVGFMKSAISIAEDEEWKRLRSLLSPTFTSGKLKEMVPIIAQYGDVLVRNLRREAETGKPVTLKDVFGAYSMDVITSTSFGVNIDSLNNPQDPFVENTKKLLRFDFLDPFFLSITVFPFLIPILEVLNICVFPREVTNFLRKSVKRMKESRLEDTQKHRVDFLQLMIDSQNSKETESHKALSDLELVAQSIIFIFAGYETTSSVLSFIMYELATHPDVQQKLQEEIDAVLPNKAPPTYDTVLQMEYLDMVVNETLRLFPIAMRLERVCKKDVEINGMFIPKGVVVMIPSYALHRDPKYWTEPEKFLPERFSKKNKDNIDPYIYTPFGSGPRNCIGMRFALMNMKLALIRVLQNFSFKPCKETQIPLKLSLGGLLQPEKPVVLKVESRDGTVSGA
Outline: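 Recombinant CYP3A4 with POR and cytochrome b5 was preincubated with inhibitor at 0.050 µM, with or without NADPH (1.3 mM), for 30 min at 37°C (N=2). The mixture was then diluted 10-fold into the probe substrate (about KM) at 37°C and analysed for metabolite. Results are percent decrease in activity versus control.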

Cytochrome P450 1A2 = Cytochrome P450 1A2 (Homo sapiens, UniProt P05177); assay: Reversible inhibition of human CYP1A2 phenacetin O-deethylase activity
Chain of Cytochrome P450 1A2 (P05177 whole entry, canonical isoform): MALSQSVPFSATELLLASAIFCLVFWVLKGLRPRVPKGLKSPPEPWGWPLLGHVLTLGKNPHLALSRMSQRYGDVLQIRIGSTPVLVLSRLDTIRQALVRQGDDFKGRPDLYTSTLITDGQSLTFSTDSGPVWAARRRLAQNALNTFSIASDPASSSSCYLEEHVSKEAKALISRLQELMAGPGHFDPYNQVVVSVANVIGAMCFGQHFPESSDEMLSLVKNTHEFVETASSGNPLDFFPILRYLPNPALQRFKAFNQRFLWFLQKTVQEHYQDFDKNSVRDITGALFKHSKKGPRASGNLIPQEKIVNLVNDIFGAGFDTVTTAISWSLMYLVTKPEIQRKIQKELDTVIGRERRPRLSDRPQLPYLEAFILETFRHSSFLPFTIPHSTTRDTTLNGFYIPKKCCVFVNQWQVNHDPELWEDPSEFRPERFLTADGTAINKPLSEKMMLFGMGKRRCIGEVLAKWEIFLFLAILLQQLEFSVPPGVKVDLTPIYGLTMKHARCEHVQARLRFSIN
Outline: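 Reversible IC50 with pooled HLM or recombinant CYP3A7 (with POR and b5), protein 0.010–0.10 mg/ml depending on isoform. Probe substrate at its experimentally derived KM. Metabolite formation measured by LC/MS/MS. IC50 determinations run in duplicate.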

Cytochrome P450 3A5 [4] = target: T3, Cytochrome P450 3A5 (Homo sapiens, UniProt P20815); assay: Reversible inhibition of midazolam 1'-hydroxylase activity of human recombinant CYP3A5 harboring human P450 oxidoreductase and b5
T3 sequence (P20815 whole entry): as the sequence (P20815 whole entry) above
Outline: (§2)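 Recombinant CYP3A5 expressed in baculovirus, with P450 oxidoreductase and cytochrome b5 (P450:POR:b5 1:13:7). Enzyme at 0.010 mg/ml for midazolam 1'-hydroxylase and 0.020 mg/ml for testosterone 6β-hydroxylase. Each substrate at its experimentally derived KM. IC50 determined in duplicate.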

Cytochrome P450 3A5 [5] = target: T3, Cytochrome P450 3A5; assay: Reversible inhibition of testosterone 6beta-hydroxylase activity of human recombinant CYP3A5 in presence of human P450 oxidoreductase and b5; outline: as §2
CYP2C8 = CYP2C8 (Homo sapiens, UniProt P10632); assay: Time dependent inhibition of human CYP2C8 paclitaxel 6alpha-hydroxylase activity assessed as decrease in enzyme activity at 100 uM preincubated for 30 mins by IC25-shift assay; details: probe paclitaxel (6alpha-hydroxylation); outline: as §1
Chain of CYP2C8 (P10632 whole entry): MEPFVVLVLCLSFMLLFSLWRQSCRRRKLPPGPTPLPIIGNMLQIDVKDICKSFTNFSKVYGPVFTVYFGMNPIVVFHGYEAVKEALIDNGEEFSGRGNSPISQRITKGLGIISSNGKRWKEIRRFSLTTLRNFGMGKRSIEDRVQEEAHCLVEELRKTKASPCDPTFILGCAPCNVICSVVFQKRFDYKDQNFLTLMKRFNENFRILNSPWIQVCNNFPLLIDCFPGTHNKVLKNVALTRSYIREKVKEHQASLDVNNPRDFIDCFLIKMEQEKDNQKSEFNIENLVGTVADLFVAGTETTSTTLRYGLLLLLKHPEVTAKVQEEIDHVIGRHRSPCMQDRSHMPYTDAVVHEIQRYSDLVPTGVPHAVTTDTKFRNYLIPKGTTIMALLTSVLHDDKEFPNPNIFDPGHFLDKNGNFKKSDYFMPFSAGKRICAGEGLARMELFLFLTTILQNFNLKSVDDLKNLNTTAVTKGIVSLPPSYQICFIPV

Cytochrome P450 3A4 [6] = target: T2, Cytochrome P450 3A4; assay: Drug metabolism assessed as human recombinant CYP3A4 in presence of human P450 oxidoreductase and b5-mediated (4-(1-methyl-4-((S)-3-(piperidin-1-yl)pyrrolidin-1-yl)-1H-pyrazolo[3,4-d]pyrimidin-3-yl)-5-p-tolyl-1H-pyrazol-1-yl)methanol formation at 10 uM by HPLC-MS analysis in presence of NADPH; details: recombinant enzyme
Outline: (§3)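 Recombinant CYP3A4 or CYP3A5 (50 pmol/ml final) added, without preincubation, to 10 µM CYP3cide with NADPH (final 1 mM) in 100 mM phosphate pH 7.4. Trapping incubations also held 200 µM KCN or 5 mM GSH (final). Incubated 1 h at 37°C, quenched with acetonitrile, dried, reconstituted. Metabolites analysed by LC/Orbitrap ESI-MS.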

Cytochrome P450 3A5 [7] = target: T3, Cytochrome P450 3A5; assay: Drug metabolism assessed as human recombinant CYP3A5 in presence of human P450 oxidoreductase and b5-mediated (4-(1-methyl-4-((S)-3-(piperidin-1-yl)pyrrolidin-1-yl)-1H-pyrazolo[3,4-d]pyrimidin-3-yl)-5-p-tolyl-1H-pyrazol-1-yl)methanol formation at 10 uM by HPLC-MS analysis in presence of NADPH; details: recombinant enzyme; outline: as §3
Cytochrome P450 3A5 [8] = target: T3, Cytochrome P450 3A5; assay: (§4) Drug metabolism assessed as human recombinant CYP3A5 in presence of human P450 oxidoreductase and b5-mediated 1-((3S)-1-(1-methyl-3-(1-methyl-5-p-tolyl-1H-pyrazol-4-yl)-1H-pyrazolo[3,4-d]pyrimidin-4-yl)pyrrolidin-3-yl)-2,3,4,5-tetrahydropyridinium formation at 10 uM by HPLC-MS analysis in presence of NADPH; details: recombinant enzyme; outline: as §3
Cytochrome P450 3A5 [9] = target: T3, Cytochrome P450 3A5; assay: as §4, with “presence of KCN and NADPH” for “presence of NADPH”; details: recombinant enzyme; outline: as §3
CYP3A5*1/*1 [10] = assay: Inhibition of CYP3A5*1/*1 in human liver microsomes assessed as midazolam 1'-hydroxylase activity at 0.56 uM after 10 mins; details: liver microsomes (CYP3A5*1/*1 genotype), probe midazolam (1'-hydroxylation)
Outline: (§5)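 Genotyped individual HLMs (0.1 mg/ml) preincubated at 37°C with CYP3cide (0–1.3 μM; 10 min in the two-donor study, 5 min in the 30-donor study), with or without 1.3 mM NADPH (N=3). Mixture diluted 20-fold into 23 μM midazolam for 6 min. 1'-OH-midazolam measured. Readout: % of vehicle/no-NADPH control activity.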

[11] = Inhibition of CYP3A5*3/*3 in 5 mg/ml of human liver microsomes assessed as midazolam 1'-hydroxylase activity at <2.5 uM after 10 mins
[12] = Inhibition of CYP3A5*3/*3 in 5 mg/ml of human liver microsomes assessed as midazolam 1'-hydroxylase activity at 13 uM after 10 mins
CYP3A5*1/*1 [13] = assay: Time dependent inhibition of CYP3A5*1/*1 in human liver microsomes assessed as midazolam 1'-hydroxylase activity at 0.56 uM after 10 mins by dilution method; details: liver microsomes (CYP3A5*1/*1 genotype), probe midazolam (1'-hydroxylation); outline: as §5
CYP3A5*1/*3 = assay: Time dependent inhibition of CYP3A5*1/*3 in human liver microsomes assessed as midazolam 1'-hydroxylase activity at 0.56 uM after 10 mins by dilution method; details: human liver microsomes (CYP3A5*1/*3 genotype), probe midazolam (1'-hydroxylation)
CYP3A5*3/*3 = assay: Time dependent inhibition of CYP3A5*3/*3 in human liver microsomes assessed as midazolam 1'-hydroxylase activity at 0.56 uM after 10 mins by dilution method; details: human liver microsomes (CYP3A5*3/*3 genotype), probe midazolam (1'-hydroxylation); outline: as §5

inhibition at 30 min, 100 µM (CYP2C19): 0.79% | inhibition at 30 min, 100 µM (CYP2D6): 6% | inhibition at 30 min, 2 µM (CYP3A5 [1]): 61% | inhibition at 30 min, 2 µM (CYP3A5 [2]): 71% | Ki (Cytochrome P450 3A4 [3]): 0.12 µM | IC50 (Cytochrome P450 1A2): 43 µM | IC50 (Cytochrome P450 3A5 [4]): 17 µM | IC50 (Cytochrome P450 3A5 [5]): 71 µM | inhibition at 30 min, 100 µM (CYP2C8): 13% | Drug metabolism (Cytochrome P450 3A4 [6]): metabolite_detected | Drug metabolism (Cytochrome P450 3A5 [7]): metabolite_detected | Drug metabolism (Cytochrome P450 3A5 [8]): metabolite_detected | Drug metabolism (Cytochrome P450 3A5 [9]): metabolite_detected | inhibition at 10 min, 0.56 µM (CYP3A5*1/*1 [10]): 23% | inhibition (INH) [11]: Not Active | inhibition (INH) [12]: Active | inhibition at 10 min, 0.56 µM (CYP3A5*1/*1 [13]): 0.4% | inhibition at 10 min, 0.56 µM (CYP3A5*1/*3): 0.4% | inhibition at 10 min, 0.56 µM (CYP3A5*3/*3): 0.4%
SMILES: Cc1ccc(-c2c(-c3nn(C)c4ncnc(N5CC[C@H](N6CCCCC6)C5)c34)cnn2C)cc1
